Results taken from ChEMBL document CHEMBL1250459, “Photoaffinity labeling of Ras converting enzyme 1 (Rce1p) using a benzophenone-containing peptide substrate” (Bioorg Med Chem, 2010).
Several values for one entry are separate records, joined by “and”; a condition that tells them apart may be missing. Equal entries are not always repeated. Where a SMILES comes first, the peptide text is derived from it. [ ]: non-standard residue; d: D form. The star is where a group is joined. X1 = O=[N+]([O-])c1cc([N+](=O)[O-])cc(*)c1; Farnesyl = CC(C)=CCC/C(C)=C/CC/C(C)=C/C*; 2Abz = Nc1ccccc1C(=O)O

T1: CAAX prenyl protease 2 (Saccharomyces cerevisiae S288c) (UniProt Q03530)
T1 sequence (whole entry): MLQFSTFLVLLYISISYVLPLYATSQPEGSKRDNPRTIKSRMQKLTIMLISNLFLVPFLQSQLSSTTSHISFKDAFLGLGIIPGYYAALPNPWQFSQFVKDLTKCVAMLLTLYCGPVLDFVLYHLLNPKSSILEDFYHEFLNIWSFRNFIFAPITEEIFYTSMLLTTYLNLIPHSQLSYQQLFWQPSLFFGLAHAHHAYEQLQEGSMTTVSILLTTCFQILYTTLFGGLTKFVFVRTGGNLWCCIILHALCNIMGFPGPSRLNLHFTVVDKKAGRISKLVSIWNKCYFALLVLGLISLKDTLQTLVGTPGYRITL


What was measured:
Assay type in all cases: cell membranes
[1] = target: T1, CAAX prenyl protease 2 (Saccharomyces cerevisiae S288c); assay: (§1) Binding affinity to Rce1p in yeast membranes assessed as reduction in binding affinity at 0.75 uM after 30 mins by Western blotting in presence of 100 uM of (3S,6S,9S,12S,15S,18R,21S,24S,27S)-3,9,15-tris(4-aminobutyl)-24-sec-butyl-21-(4-(3,5-dinitrophenylamino)butyl)-12-((S)-1-hydroxyethyl)-6-(hydroxymethyl)-22-imino-27-(2-(methylthio)ethyl)-1,4,7,10,13,16,19,25-octaoxo-1-phenyl-18-(((2E,6E)-3,7,11-trimethyldodeca-2,6,10-trienylthio)methyl)-2,5,8,11,14,17,20,23,26-nonaazaoctacosan-28-oic acid; design: scale not given: the % may be the effect or the level left
Procedure, shortened: (§2)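 Competition photolabelling: Rce1p-containing yeast membranes (0.25 μg/μL) with biotinylated benzophenone probe (0.75 μM) in 100 mM Hepes, 5 mM MgCl2, pH 7.5. Farnesylated competitor peptide added at 50 or 100 μM. UV photolysis 30 min at 4 °C, then streptavidin pull-down and anti-HA Western blot. Band intensities quantified by densitometry relative to the no-competitor reaction.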

[2] = target: T1, CAAX prenyl protease 2 (Saccharomyces cerevisiae S288c); assay: as §1, with “50” for “100”; design: scale not given: the % may be the effect or the level left; procedure, shortened: as §2
[3] = substrate: CC[C@H](C)[C@H](NC(=O)[C@H](CCCCNc1cc([N+](=O)[O-])cc([N+](=O)[O-])c1)NC(=O)[C@H](CSC/C=C(\C)COCc1cccc(C(=O)c2ccccc2)c1)NC(=O)[C@H](CCCCN)NC(=O)[C@@H](NC(=O)[C@H](CCCCN)NC(=O)[C@H](CO)NC(=O)[C@H](CCCCN)NC(=O)c1ccccc1N)[C@@H](C)O)C(=O)N[C@@H](CCSC)C(=O)O; assay: Activity of Rce1p in yeast membranes assessed as enzyme-mediated Ca1a2X proteolysis per mg of protein measured every 30 to 60 seconds for 1 hr by spectrofluorimetric assay; conditions: Saccharomyces cerevisiae
[4] = substrate: CC[C@H](C)[C@H](NC(=O)[C@H](CCCCNc1cc([N+](=O)[O-])cc([N+](=O)[O-])c1)NC(=O)[C@H](CSC/C=C(\C)COCc1cccc(C(=O)c2ccccc2)c1)NC(=O)[C@H](CCCCN)NC(=O)[C@@H](NC(=O)[C@H](CCCCN)NC(=O)[C@H](CO)NC(=O)[C@H](CCCCN)NC(=O)c1ccccc1N)[C@@H](C)O)C(=O)N[C@@H](CCSC)C(=O)O; assay: (§3) Activity of Rce1p in yeast membranes assessed as enzyme-mediated Ca1a2X proteolysis measured every 30 to 60 seconds for 1 hr by spectrofluorimetric assay; conditions: Saccharomyces cerevisiae
[5] = substrate: CC[C@H](C)[C@H](NC(=O)[C@H](CCCCNc1cc([N+](=O)[O-])cc([N+](=O)[O-])c1)NC(=O)[C@H](CSC/C=C(\C)CC/C=C(\C)CCC=C(C)C)NC(=O)[C@H](CCCCN)NC(=O)[C@@H](NC(=O)[C@H](CCCCN)NC(=O)[C@H](CO)NC(=O)[C@H](CCCCN)NC(=O)c1ccccc1N)[C@@H](C)O)C(=O)N[C@@H](CCSC)C(=O)O; assay: as §3; conditions: Saccharomyces cerevisiae

Row | Activity [1] | Activity [2] | Molecule | Vmax [3] | Km [4] | Km [5]
1 | 31% | 60% | CC[C@H](C)[C@H](NC(=O)[C@H](CCCCNc1cc([N+](=O)[O-])cc([N+](=O)[O-])c1)NC(=O)[C@H](CSC/C=C(\C)CC/C=C(\C)CCC=C(C)C)NC(=O)[C@H](CCCCN)NC(=O)[C@@H](NC(=O)[C@H](CCCCN)NC(=O)[C@H](CO)NC(=O)[C@H](CCCCN)NC(=O)c1ccccc1N)[C@@H](C)O)C(=O)N[C@@H](CCSC)C(=O)O (H-[2Abz]KSKTKC(Farnesyl)K(X1)IM-OH) | – | – | –
2 | – | – | CAAX prenyl protease 2 (Saccharomyces cerevisiae S288c), Q03530 (protein) MLQFSTFLVLLYISISYVLPLYATSQPEGSKRDNPRTIKSRMQKLTIMLISNLFLVPFLQSQLSSTTSHISFKDAFLGLGIIPGYYAALPNPWQFSQFVKDLTKCVAMLLTLYCGPVLDFVLYHLLNPKSSILEDFYHEFLNIWSFRNFIFAPITEEIFYTSMLLTTYLNLIPHSQLSYQQLFWQPSLFFGLAHAHHAYEQLQEGSMTTVSILLTTCFQILYTTLFGGLTKFVFVRTGGNLWCCIILHALCNIMGFPGPSRLNLHFTVVDKKAGRISKLVSIWNKCYFALLVLGLISLKDTLQTLVGTPGYRITL | 0.093 nmol/min/mg | 1.9 µM | 6.4 µM and 4 µM
